Consider seven molecules from ChEMBL document CHEMBL4837237, “Broomeanamides: Cyclic Octapeptides from an Isolate of the Fungicolous Ascomycete Sphaerostilbella broomeana from India” (J Nat Prod, 2021).

Structures are written as SMILES. In brackets after ≈: the same amount, converted by molar mass. Activity calls are given as the source filed them. The calls are words filed in the database; no cut-off is given here. Square brackets hold non-standard residues; d marks the D form. Peptide text beside a SMILES is read from it. ξ: configuration not given here. NMeF = CN[C@@H](Cc1ccccc1)C(=O)O; Ile(3ξ) = CCC(C)[C@H](N)C(=O)O; NMeL = CN[C@@H](CC(C)C)C(=O)O; NMeV = CN[C@H](C(=O)O)C(C)C

Assay [1] relates to Staphylococcus aureus. The assay can be described thus: Antibacterial activity against Staphylococcus aureus ATCC 29213 assessed as bacterial growth inhibition at 50 ug/disk measured after 24 to 72 hrs by disk diffusion assay. Type of assay: functional, organism-based. The conditions noted are these: time 24-72 hrs. The gist of the method: (§1)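 Agar disk diffusion. Inoculum suspension (1–3 mL) mixed into 100 mL autoclaved medium cooled to 45 °C: yeast malt agar for the yeast, tryptic soy agar for the bacterium. Poured as 5 mL plates. 6.25 mm paper disks loaded with 50 μg sample, solvent evaporated. Incubated at room temperature 24–72 h. Amphotericin or gentamicin at 25 μg/disk as positive controls.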

Assay [2] concerns Candida albicans. The assay can be described thus: Antifungal activity against Candida albicans ATCC10231 assessed as fungal growth inhibition at 50 ug/disk measured after 24 to 72 hrs by disk diffusion assay. Type of assay: functional, organism-based. To be noted: time 24-72 hrs. In outline:
as §1

Assay [3] has as its system Cryptococcus neoformans. The assay can be described thus: Antifungal activity against Cryptococcus neoformans H99 assessed as fungal growth inhibition incubated for 48 hrs at 37 degC by alamarBlue dye based assay. The format is functional. In outline: (§2)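 Broth MIC, modified CLSI method. Overnight cultures diluted to OD600 0.8 in PBS, then 1000-fold in MOPS-buffered RPMI-1640. Exposed to serial dilutions from 0.25 to 128 μM. Growth read by adding 10% alamarBlue. S. aureus ATCC 43300: 24 h at 37 °C. C. albicans ATCC 10231: 48 h at 23 °C. C. neoformans H99: 48 h at 23 and at 37 °C. Controls: chlortetracycline + streptomycin (bacterium), amphotericin B (fungi).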

Assay [4] concerns Cryptococcus neoformans. Briefly: Antifungal activity against Cryptococcus neoformans H99 assessed as fungal growth inhibition incubated for 48 hrs at 23 degC by alamarBlue dye based assay. The format is functional. In outline: as §2
The subject of assay [5] is Candida albicans. Briefly: Antifungal activity against Candida albicans ATCC 10231 assessed as fungal growth inhibition incubated for 48 hrs by alamarBlue dye based assay. The format is functional. In outline: as §2
Assay [6] relates to Staphylococcus aureus. Briefly: Antibacterial activity against Staphylococcus aureus ATCC 43300 assessed as bacterial growth inhibition incubated for 24 hrs by alamarBlue dye based assay. The format is functional. In outline: as §2

In the case of `CC(C)C[C@H]1C(=O)N[C@@H](C(C)C)C(=O)N2CCC[C@H]2C(=O)N(C)[C@@H](Cc2ccccc2)C(=O)N[C@@H](C)C(=O)N(C)[C@@H](C(C)C)C(=O)N(C)[C@@H](CC(C)C)C(=O)N[C@@H](C(C)C)C(=O)N1C` (cyclo(A[NMeV][NMeL]V[NMeL]VP[NMeF])), the result in assay [1] was Active.
As for `CN1C(=O)C2CCCN2C(=O)/C1=C/c1ccccc1` (configuration not stated), the result in assay [2] and in assay [1] was inactive.
On to `O=C1/C(=C/c2ccccc2)NC(=O)C2(O)CCCN12` (configuration not stated), for which the result in assay [2] and in assay [1] was inactive.
For the molecule `O=C1N/C(=C\c2ccccc2)C(=O)N2CCCC12` (configuration not stated), the outcome in assay [2] and in assay [1] was inactive.
Regarding `O=C1N[C@@H](Cc2ccccc2)C(=O)N2CCC[C@@H]12`, the result in assay [2] and in assay [1] was inactive.
Regarding `C[C@@H]1[C@H](O)[C@@H](C)/C=C/C=C/C=C/C=C/C=C/C=C/C=C/[C@H](O[C@@H]2O[C@H](C)[C@@H](O)[C@H](N)[C@@H]2O)C[C@@H]2O[C@](O)(C[C@@H](O)C[C@@H](O)[C@H](O)CC[C@@H](O)C[C@@H](O)CC(=O)O[C@H]1C)C[C@H](O)[C@H]2C(=O)O` [AMPHOTERICIN B], the MIC in assay [3] and in assay [4] was 0.85 µg/mL (≈ 0.92 µM) throughout.
As for `CCC(C)[C@@H]1NC(=O)[C@H](CC(C)C)N(C)C(=O)[C@H](C(C)C)N(C)C(=O)[C@H](C)NC(=O)[C@H](Cc2ccccc2)N(C)C(=O)[C@@H]2CCCN2C(=O)[C@H](C(C)C)NC(=O)[C@H](CC(C)C)N(C)C1=O` (some centres not stated) (cyclo(A[NMeV][NMeL][Ile(3ξ)][NMeL]VP[NMeF])), the outcome in assay [2] and in assay [1] was Active. The MIC in assay [3] turned out to be 8 µg/mL (≈ 8.8 µM); in assay [5], 64 µg/mL (≈ 70.4 µM); in assay [4], 128 µg/mL (≈ 141 µM); in assay [6] it was 128 µg/mL (≈ 141 µM).
